Source: PubChem BioAssay (Broad Institute)
Only some compounds are listed: those with a hit (about 2.8% of all), similar ones and a draw of the others.
DENV2 CPE rescue – inhibitors of DENV2 cytopathic effect, primary screen, cell-based, plate reader, single concentration. AID 651640, 2012. CPE inhibition, % at 9.99 µM. 350,000 compounds, 1.7% hits. DENV2-infected cells, cytopathic effect rescue; in the data active = CPE inhibition above about 20%, passing the limit was not always enough; inconclusive = no clear call, values can overlap the other calls; tested in BHK-21 cells;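 note: 0% = median of neutral control wells and 100% = median of positive control wells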
E-sel inducer – E-selectin induction in HUVECs, primary screen, imaging, HUVEC, immunofluorescence imaging, single point | P16581 | normalized: neutral wells 0, TNF-alpha wells 100 | activation, % at 7.58 µM | 260,000 compounds, 0.37% hits;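 active = mean E-selectin-positive cell signal at least 10% of the positive control, reached in at least 60% of replicates, without over 20% cell loss; inconclusive = no rule given, readout overlaps actives, possibly toxicity-flagged; inactive = the rest, including those meeting only one limit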
Target sequence (P16581 whole entry, looked up): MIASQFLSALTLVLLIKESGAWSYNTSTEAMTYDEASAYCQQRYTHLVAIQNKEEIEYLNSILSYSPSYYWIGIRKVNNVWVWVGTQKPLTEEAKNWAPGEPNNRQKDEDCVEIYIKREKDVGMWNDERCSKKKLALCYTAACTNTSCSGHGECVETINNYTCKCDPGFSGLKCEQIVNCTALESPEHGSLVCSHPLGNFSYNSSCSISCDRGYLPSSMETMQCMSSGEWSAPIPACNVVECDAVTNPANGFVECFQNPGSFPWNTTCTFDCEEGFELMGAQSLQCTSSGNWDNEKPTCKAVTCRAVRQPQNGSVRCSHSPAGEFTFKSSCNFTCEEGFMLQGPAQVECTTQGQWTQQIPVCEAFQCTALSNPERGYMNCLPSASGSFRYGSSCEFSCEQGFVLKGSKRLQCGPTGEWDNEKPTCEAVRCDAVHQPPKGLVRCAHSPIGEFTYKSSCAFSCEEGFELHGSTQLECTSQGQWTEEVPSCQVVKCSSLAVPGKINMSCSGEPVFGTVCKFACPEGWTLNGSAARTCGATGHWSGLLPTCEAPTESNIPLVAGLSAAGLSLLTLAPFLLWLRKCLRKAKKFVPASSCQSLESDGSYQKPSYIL
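System: HUVEC, human umbilical vein endothelial cells; quantity: 3,000 cells/well; buffer or medium: EGM-2 medium, gelatin-coated wells; dosing: single-point compound dose; detection: immunofluorescence imaging; evaluation: % PE-positive cells; benchmarks: TNF-alpha, DMSO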
SIRT5 inh – SIRT5 desuccinylase inhibitors, primary screen, biochemical, fluorescence imaging, single point, set 5 | Purified SirT5, succinyl-peptide AMC, trypsin-coupled fluorescence | NAD-dependent protein deacylase sirtuin-5, mitochondrial (Homo sapiens), Q9NXA8 | inhibition, % at 15 µM | 330,000 compounds, 1.1% hits; in the data active = inhibition above about 15%; inconclusive = no clear call, values can overlap the other calls
Numbers without * were called inactive.

What do the screens show for `CO[C@H]1CN(C)C(=O)c2ccc(NC(=O)CC(F)(F)F)cc2OC[C@H](C)NC[C@H]1C`?
DENV2 CPE rescue: -2.1; E-sel inducer: -0.2

How did C[C@@H]1CN([C@H](C)CO)C(=O)c2cc(NC(=O)CCC(F)(F)F)ccc2O[C@@H](C)CCCCO[C@H]1CN(C)Cc1ccc(Cl)c(Cl)c1 do in these assays?
DENV2 CPE rescue: 71.5*; E-sel inducer: -0.1; SIRT5 inh: 0.6

Results for O=C(Nc1ccc(Cl)c(Cl)c1)N[C@@H]1CC[C@@H](CCn2cc(C3CC3)nn2)O[C@@H]1CO ?
DENV2 CPE rescue: inconclusive; E-sel inducer: -0.5; SIRT5 inh: -2.1

What do the screens show for `O=S(=O)(c1ccc(F)cc1)N1CCCCN2[C@H](CO)[C@H](c3ccc(C#CC4CC4)cc3)[C@H]2C1`?
DENV2 CPE rescue: -30.7; E-sel inducer: -0.6; SIRT5 inh: 6.7

What do the screens show for `CCCC(C)C1c2c(c(C)c(C)oc2=O)Oc2c(C)c(C)oc(=O)c21` (stereo not drawn)?
E-sel inducer: -0.5; SIRT5 inh: -3.1

Results for CO[C@@H]1CN(C)C(=O)c2cc(NC(=O)CC(F)(F)F)ccc2OC[C@H](C)N(C(=O)C2CCOCC2)C[C@@H]1C ?
DENV2 CPE rescue: 26.4*; E-sel inducer: -0.3

Results for C[C@H]1CN([C@@H](C)CO)C(=O)c2cc(NC(=O)CCC(F)(F)F)ccc2O[C@H]1CN(C)Cc1ccc(Oc2ccccc2)cc1 ?
DENV2 CPE rescue: 3.8; E-sel inducer: 0.0; SIRT5 inh: 9.9

How did C[C@@H]1CN([C@@H](C)CO)C(=O)c2cc(C#Cc3ccncc3)cnc2O[C@H]1CN(C)C(=O)c1ccccc1F do in these assays?
DENV2 CPE rescue: 9.2; E-sel inducer: 0.0; SIRT5 inh: 0.9

How did Cc1ccc(S(=O)(=O)Nc2ccc3c(c2)C(=O)N([C@H](C)CO)C[C@@H](C)[C@@H](CN(C)Cc2ccc(C(F)(F)F)cc2)OCCCC[C@H](C)O3)cc1 do in these assays?
DENV2 CPE rescue: -16.8; SIRT5 inh: 19.9*

Results for COc1ccc2c3c(n(C)c2c1)[C@H](CO)NCC31CN(Cc2ccc(F)cc2)C1 ?
DENV2 CPE rescue: -0.8; E-sel inducer: -0.1; SIRT5 inh: -8.9

What do the screens show for `CO[C@H]1CN(C)C(=O)c2ccc(NS(C)(=O)=O)cc2OC[C@@H](C)N(CC2CCOCC2)C[C@H]1C`?
DENV2 CPE rescue: 1.7; E-sel inducer: 0.3; SIRT5 inh: 2.5

What do the screens show for `COc1ccccc1C(=O)N1[C@@H](C(C)C)COc2cc(Br)ccc2S1(=O)=O`?
DENV2 CPE rescue: 77.5*; E-sel inducer: -0.2; SIRT5 inh: 2.5

Results for CCCN(C)C[C@H]1Oc2cc(C#CCN(C)C)ccc2S(=O)(=O)N([C@@H](C)CO)C[C@H]1C ?
DENV2 CPE rescue: inconclusive; E-sel inducer: -0.1; SIRT5 inh: -5.4

Results for Cc1cccc(NS(=O)(=O)c2csc(C(N)=O)c2)c1 ?
DENV2 CPE rescue: 6.8; E-sel inducer: 0.1; SIRT5 inh: -1.1

Results for CCCNC(=O)Nc1ccc2c(c1)C(=O)N(C)[C@@H]1CC[C@H](CC(=O)NCC3CCCCC3)O[C@H]1CO2 ?
DENV2 CPE rescue: -5.0; E-sel inducer: 0.1; SIRT5 inh: 2.1

What do the screens show for `C[C@H](CO)N1C[C@H](C)[C@H](CN(C)Cc2ccc(C(F)(F)F)cc2)Oc2c(NS(=O)(=O)c3cn(C)cn3)cccc2C1=O`?
DENV2 CPE rescue: 1.4; E-sel inducer: -11.0; SIRT5 inh: -1.8

How did Cc1ccc(S(=O)(=O)Nc2ccc3c(c2)C(=O)N([C@H](C)CO)C[C@@H](C)[C@H](CN(C)S(=O)(=O)c2ccc(Cl)cc2)OCCCC[C@@H](C)O3)cc1 do in these assays?
DENV2 CPE rescue: -16.0; E-sel inducer: 0.9

Results for C[C@@H]1CN([C@@H](C)CO)C(=O)c2cc(NC(=O)Nc3ccc(C(F)(F)F)cc3)ccc2O[C@@H](C)CCCCO[C@H]1CN(C)Cc1ccncc1 ?
DENV2 CPE rescue: -4.0; E-sel inducer: 0.5; SIRT5 inh: 1.6

What do the screens show for `CCCC#Cc1cnc2c(c1)C(=O)N([C@@H](C)CO)C[C@H](C)[C@H](CN(C)Cc1ccc3c(c1)OCO3)O2`?
DENV2 CPE rescue: 9.6; E-sel inducer: 0.0; SIRT5 inh: -2.1

Results for Cc1ccc(-c2ccc3c(c2)O[C@H](CN(C)Cc2cccnc2)[C@@H](C)CN([C@@H](C)CO)S3(=O)=O)cc1 ?
DENV2 CPE rescue: -3.2; E-sel inducer: 0.3; SIRT5 inh: 7.3

How did CNc1cccc(-c2ccccc2CO)n1 do in these assays?
DENV2 CPE rescue: 30.1*; E-sel inducer: -0.1

How did COc1cccc(NC(=O)N(C)C[C@@H]2Oc3cc(/C=C/c4ccccc4)ccc3S(=O)(=O)N([C@@H](C)CO)C[C@H]2C)c1 do in these assays?
DENV2 CPE rescue: 2.1; E-sel inducer: 0.3; SIRT5 inh: 102.1*

Results for C[C@@H]1CN([C@H](C)CO)S(=O)(=O)c2ccc(-c3cccnc3)cc2O[C@H]1CN(C)C(=O)C1CCCCC1 ?
DENV2 CPE rescue: -2.8; E-sel inducer: 0.4; SIRT5 inh: -1.3

Results for C[C@H](CO)N1C[C@H](C)[C@@H](CN(C)C(=O)NC2CCCCC2)Oc2ccc(NS(=O)(=O)c3ccc(F)cc3)cc2CC1=O ?
DENV2 CPE rescue: -8.2; E-sel inducer: -0.1; SIRT5 inh: -1.8

What do the screens show for `Cc1cc(C(=O)Nc2cccc3c2O[C@@H](CN(C)Cc2ccc(-c4ccccc4)cc2)[C@H](C)CN([C@H](C)CO)C3=O)n(C)n1`?
DENV2 CPE rescue: -9.1; E-sel inducer: -0.4; SIRT5 inh: 0.7

How did COC(=O)c1cn(C(=O)c2ccc(C)cc2C)c2ccccc12 do in these assays?
DENV2 CPE rescue: 4.8; SIRT5 inh: -0.8

What do the screens show for `Cc1cc(F)ccc1-c1cc(C(=O)NCc2ccco2)[nH]n1`?
DENV2 CPE rescue: 57.2*; E-sel inducer: 1.4

What do the screens show for `C[C@@H]1CN([C@H](C)CO)C(=O)c2cc(NC(=O)NC3CCCCC3)ccc2O[C@H]1CN(C)Cc1ccncc1`?
DENV2 CPE rescue: 6.7; E-sel inducer: -0.1; SIRT5 inh: 1.1

Results for COc1cccc(=O)c2c(C)n(-c3ccc(C(=O)O)cc3)c(C)c12 ?
DENV2 CPE rescue: -1.9; E-sel inducer: 6.9; SIRT5 inh: 8.4

How did CC(C)c1ccc(S(=O)(=O)N2CCN(C(=O)n3ccnc3)CC2)cc1 do in these assays?
DENV2 CPE rescue: 31.1*; E-sel inducer: -0.3; SIRT5 inh: -3.4

What do the screens show for `CN1c2ccc(-c3ccc(C#N)cc3)cc2[C@H]2[C@H](CCN2S(=O)(=O)c2cccc(F)c2)[C@H]1CO`?
DENV2 CPE rescue: 3.8; E-sel inducer: 0.5; SIRT5 inh: -6.7

How did CCCCNC(=O)c1onc(CSc2cccc(OC)c2)c1C(=O)NCCCC do in these assays?
DENV2 CPE rescue: inconclusive; E-sel inducer: -0.2

What do the screens show for `CCCN1C[C@H](C)[C@@H](OC)CN(C)C(=O)c2cc(NS(=O)(=O)c3ccccc3)ccc2OC[C@H]1C`?
DENV2 CPE rescue: 15.5; E-sel inducer: -0.3; SIRT5 inh: 31.5*

How did CO[C@H]1CN(C)C(=O)c2cc(NC(=O)C3CCCC3)ccc2OC[C@@H](C)N(C)C[C@H]1C do in these assays?
DENV2 CPE rescue: 0.7; E-sel inducer: 0.0; SIRT5 inh: -2.7
